Data taken from ChEMBL document CHEMBL4251750, “Structural Insights of Benzenesulfonamide Analogues as NLRP3 Inflammasome Inhibitors: Design, Synthesis, and Biological Characterization” (J Med Chem, 2018).
Active and inactive are the calls of the source. The calls are words filed in the database; no cut-off is given here.

Experiments:
[1] = target: T1, NACHT, LRR and PYD domains-containing protein 3 (Mus musculus, UniProt Q8R4B8); assay: Inhibition of NLRP3 in mouse J774A.1 cells assessed as reduction in LPS-stimulated IL-1beta levels pre-incubated with LPS for 4.5 hrs followed by incubation for 30 mins in presence of ATP and measured after 30 mins by ELISA; format: cell-based
[2] = target: T1, NACHT, LRR and PYD domains-containing protein 3; assay: Inhibition of NLRP3 in mouse BMDM assessed as reduction in LPS-stimulated IL-1beta levels pre-incubated with LPS for 4.5 hrs followed by incubation for 30 mins in presence of ATP and measured after 30 mins by ELISA; format: cell-based
How it was run: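 J774A.1 cells (DMEM, 10% FBS; 1 × 10⁵/well, plated 24 h) or bone marrow derived macrophages primed with E. coli 0111:B4 LPS (final 1 µg/mL) for 4.5 h. Compound and ATP (5 mM) then added together for 30 min. Supernatant IL-1β by mouse ELISA.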

[3] = system: Mus musculus; assay: In-vivo inhibition of NLRP3 inflammasome in C57BL/6 mouse assessed as reduction in LPS-induced IL-1beta levels at 0.5 mg/kg, ip pre-treated for 1 hr followed by LPS stimulation for 2.5 hrs by ELISA; format: functional, organism-based
How it was run: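 C57BL/6 mice dosed with compound or vehicle, then 1 h later given LPS 20 mg/kg i.p. (PBS control). Serum IL-1β measured by ELISA 2.5 h after LPS.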

[4] = system: Mus musculus; assay: Effect on cognition activity in wild type C57BL/6 mouse assessed as decrease in time spent in goal quadran at 100 mg/kg, ip administered as single daily dose at 5 times per week for first 1 week followed by oral administration as single daily dose at 5 times per week for next 7 weeks by Morris water maze test relative to control; format: ADME, organism-based; conditions: in vivo
How it was run: (§1)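 APP/PS1 female transgenic mice (B6C3-Tg APPswe/PSEN1dE9) and matching WT females, randomized at 7 months (WT vehicle n=4, treated n=6; Tg vehicle n=5, treated n=7). Daily i.p. (10% DMSO with PEG-100) for 5 days, then oral (2% DMSO in corn oil) once daily weekdays for 7 weeks. Afterwards tested by novel object recognition (discrimination index) and Morris water maze (4-day fixed-platform latency trials, then probe trial).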

[5] = system: Mus musculus; assay: (§2) Cognition enhancement activity in double APP/PS1 transgenic Alzheimer's disease C57BL/6 mouse model assessed as discrimination index at 100 mg/kg, ip administered as single daily dose at 5 times per week for first 1 week followed by oral administration as single daily dose at 5 times per week for next 7 weeks by novel object recognition test relative to control; format: functional; how it was run: as §1
[6] = system: Mus musculus; assay: as §2, with “increase in time spent in goal quadran” for “discrimination index”, “Morris water maze” for “novel object recognition”; format: functional, organism-based; how it was run: as §1
[7] = system: Mus musculus; assay: as §2, with “decrease in latency to find goal platform” for “discrimination index”, “Morris water maze” for “novel object recognition”; format: functional, organism-based; how it was run: as §1
[8] = system: Mus musculus; assay: Cardioprotective activity in 30 mins coronary artery ligated I/R AMI ICR mouse model assessed as reduction in infract size at 30 mg/kg, po measured at 24 hrs post surgery by TTC-staining based assay; format: functional, organism-based
How it was run: (§3)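 ICR mice (8-12 weeks) were anesthetized with pentobarbital (50-70 mg/kg) and intubated, then underwent left thoracotomy and pericardiectomy. The proximal left coronary artery was ligated for 30 min or 75 min and released. Compound or vehicle was given at 0.1 mL, with n=6 per group. At 24 h after ischemia, viable myocardium was stained with TTC to measure infarct size.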

[9] = system: Mus musculus; assay: Cardioprotective activity in 30 mins coronary artery ligated I/R AMI ICR mouse model assessed as reduction in troponin-1 levels at 30 mg/kg, po measured at 24 hrs post surgery by ELISA; format: functional, organism-based
How it was run: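 ICR mice (8-12 weeks) under pentobarbital anaesthesia, intubated; left thoracotomy, pericardiectomy, proximal left coronary artery ligated 30 min then released. Compound or matched vehicle (0.1mL), n=6 per group.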

[10] = system: Mus musculus; assay: Cardioprotective activity in 75 mins coronary artery ligated I/R AMI ICR mouse model assessed as reduction in infract size at 30 mg/kg, po measured at 24 hrs post surgery by TTC-staining based assay; format: functional, organism-based; how it was run: as §3
[11] = target: NACHT, LRR and PYD domains-containing protein 3 (Mus musculus) (UniProt Q8R4B8); assay: Ratio of IC50 for LPS/ATP-induced NLRP3-mediated IL1beta release in mouse J774A.1 cells to IC50 for LPS/ATP-induced NLRP3-mediated IL1beta release in mouse BMDM; format: cell-based
Sequence of NACHT, LRR and PYD domains-containing protein 3 (Mus musculus) (Q8R4B8 whole entry, the tested form may be a part): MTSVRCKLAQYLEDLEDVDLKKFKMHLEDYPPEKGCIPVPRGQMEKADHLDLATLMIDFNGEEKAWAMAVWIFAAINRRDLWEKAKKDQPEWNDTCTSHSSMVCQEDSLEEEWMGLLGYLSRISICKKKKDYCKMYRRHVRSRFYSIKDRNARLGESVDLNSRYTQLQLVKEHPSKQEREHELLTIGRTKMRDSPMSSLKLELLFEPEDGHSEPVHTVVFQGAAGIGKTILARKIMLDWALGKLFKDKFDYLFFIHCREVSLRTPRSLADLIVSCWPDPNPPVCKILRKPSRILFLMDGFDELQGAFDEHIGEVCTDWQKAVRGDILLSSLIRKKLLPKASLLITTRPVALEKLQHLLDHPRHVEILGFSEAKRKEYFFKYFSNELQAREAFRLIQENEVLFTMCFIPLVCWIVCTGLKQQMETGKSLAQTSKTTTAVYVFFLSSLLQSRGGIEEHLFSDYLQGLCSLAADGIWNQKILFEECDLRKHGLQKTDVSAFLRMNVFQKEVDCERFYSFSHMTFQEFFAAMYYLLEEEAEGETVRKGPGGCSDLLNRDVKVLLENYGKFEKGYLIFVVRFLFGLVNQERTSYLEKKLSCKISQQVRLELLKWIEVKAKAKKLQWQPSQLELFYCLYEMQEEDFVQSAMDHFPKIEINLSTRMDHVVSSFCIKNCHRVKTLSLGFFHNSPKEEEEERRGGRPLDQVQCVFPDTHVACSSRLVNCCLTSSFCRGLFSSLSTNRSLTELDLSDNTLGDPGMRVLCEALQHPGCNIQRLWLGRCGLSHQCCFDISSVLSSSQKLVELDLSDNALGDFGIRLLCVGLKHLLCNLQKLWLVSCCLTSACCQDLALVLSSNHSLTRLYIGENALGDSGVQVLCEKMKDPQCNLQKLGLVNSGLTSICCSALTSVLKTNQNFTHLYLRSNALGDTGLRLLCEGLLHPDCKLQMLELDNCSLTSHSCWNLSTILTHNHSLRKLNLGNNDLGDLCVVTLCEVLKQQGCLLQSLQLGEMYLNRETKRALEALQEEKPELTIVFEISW

T1 sequence (Q8R4B8 whole entry, the tested form may be a part): as above

| SMILES | IC50 [1] [µM] | further results |
| --- | --- | --- |
| CNS(=O)(=O)c1ccc(CCNC(=O)c2c(Cl)cccc2OC)cc1 | 44.4 | – |
| COc1ccc(Cl)cc1C(=O)NCCc1ccc(S(=O)(=O)NCc2ccc(Cl)cc2)cc1 | 1.5 | – |
| CCN(CC)S(=O)(=O)c1ccc(CCNC(=O)c2cc(Cl)ccc2OC)cc1 | 2.01 | – |
| CCCNS(=O)(=O)c1ccc(CCNC(=O)c2cc(Cl)ccc2OC)cc1 | 1.64 | – |
| CNS(=O)(=O)c1ccc(CCNC(=O)c2ccc(OC)c(Cl)c2)cc1 | 32.8 | – |
| CNS(=O)(=O)c1ccc(CCNC(=O)c2ccccc2OC)cc1 | 17.1 | – |
| COc1ccc(Cl)cc1C(=O)NCCc1ccc(S(=O)(=O)Nc2ccccc2)cc1 | 2.08 | – |
| CNS(=O)(=O)c1ccc(CCNC(=O)c2ccc(Cl)cc2OC)cc1 | 18 | – |
| CNS(=O)(=O)c1ccc(CCNC(=O)c2cccc(Cl)c2)cc1 | 13.4 | – |
| COc1ccc(Cl)cc1C(=O)NCCc1ccc(S(=O)(=O)N2CCCCC2)cc1 | 5.01 | – |
| COc1ccc(Cl)cc1C(=O)NCCc1ccc(S(=O)(=O)NCc2ccc(C(F)(F)F)cc2)cc1 | 1.9 | – |
| CNS(=O)(=O)c1ccc(CCCNC(=O)c2cc(Cl)ccc2OC)cc1 | 2.03 | – |
| COc1ccc(Cl)cc1C(=O)NCCc1ccc(S(=O)(=O)N2CCNCC2)cc1 | 3.4 | – |
| COc1ccc(CNS(=O)(=O)c2ccc(CCNC(=O)c3cc(Cl)ccc3OC)cc2)cc1 | 0.42 | IC50 [2]: 0.36 µM; inhibition [3]: Active |
| COc1ccc(Cl)cc1C(=O)NCCc1ccc(S(=O)(=O)N2CCOCC2)cc1 | 3.44 | – |
| COc1ccc(Cl)cc1C(=O)NCCc1ccc(S(=O)(=O)NCc2ccc(O)cc2)cc1 | 0.63 | – |
| COc1ccc(Cl)cc1C(=O)NCCc1ccc(S(=O)(=O)N2CCC2)cc1 | 1.66 | – |
| CNS(=O)(=O)c1ccc(CCNC(=O)c2cc(Cl)cc(OC)c2)cc1 | 5.83 | – |
| CNS(=O)(=O)c1ccc(CCNC(=O)c2cc(Cl)ccc2OC)cc1 | – | Activity [4]: Non-Toxic; Activity [5]: <50%; Activity [6]: Active; Activity [7]: Active; Activity [8]: Active; Activity [9]: Active; Activity [10]: Active |
| CCCCNS(=O)(=O)c1ccc(CCNC(=O)c2cc(Cl)ccc2OC)cc1 | 0.97 | – |
| CNS(=O)(=O)c1ccc(CCNC(=O)c2cc(Cl)ccc2O)cc1 | 10.5 | – |
| COc1ccc(Cl)cc1C(=O)NCCc1ccc(S(=O)(=O)NCc2ccccc2)cc1 | 1.31 | – |
| CCCCN(CCCC)S(=O)(=O)c1ccc(CCNC(=O)c2cc(Cl)ccc2OC)cc1 | 0.55 | Ratio IC50 [11]: 4; IC50 [2]: 0.12 µM; inhibition [3]: Active |
| COc1ccc(Cl)cc1C(=O)NCCc1ccc(S(=O)(=O)NCCc2ccccc2)cc1 | 0.81 | – |
| CNS(=O)(=O)c1ccc(CCCCNC(=O)c2cc(Cl)ccc2OC)cc1 | 1.74 | – |
| CNS(=O)(=O)c1ccc(CCNC(=O)c2cccc(Cl)c2OC)cc1 | 31.8 | – |
| CCCN(CCC)S(=O)(=O)c1ccc(CCNC(=O)c2cc(Cl)ccc2OC)cc1 | 1.4 | – |
| COc1ccc(Cl)cc1C(=O)NCCc1ccc(S(=O)(=O)N2CCCC2)cc1 | 3.53 | – |
| CNS(=O)(=O)c1ccc(CCNC(=O)c2ccccc2)cc1 | 147 | – |
